Data reported in ChEMBL document CHEMBL2311257, “Synthesis and antioxidant activity of thymol and carvacrol based Schiff bases” (Bioorg Med Chem Lett, 2013).
Values after ≈ are worked out from the molar mass of the structure shown. Active and inactive are the calls of the source. No cut-off for these calls is given here.

Assays:
Type in all cases: functional
[1] = tested on: Radical scavenging activity; test: Antioxidant activity assessed as DPPH radical scavenging activity in chloroform solution at 100 ug/mL
[2] = tested on: Radical scavenging activity; test: Antioxidant activity assessed as DPPH radical scavenging activity in chloroform solution at 25 ug/mL
[3] = tested on: Radical scavenging activity; test: Antioxidant activity assessed as DPPH radical scavenging activity in chloroform solution at 50 ug/mL
[4] = tested on: Radical scavenging activity; test: Antioxidant activity assessed as DPPH radical scavenging activity in chloroform solution at 10 ug/mL
[5] = tested on: Radical scavenging activity; test: Antioxidant activity assessed as DPPH radical scavenging activity in ethanol solution at 50 ug/mL
Procedure, shortened: (§1)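 Compound dissolved in ethanol, then ethanolic DPPH added. Incubated 30 min in the dark. DPPH decrease read as absorbance at 517 nm against an ethanol blank, with ascorbic acid as reference. % activity = [(A0 − Ai)/A0] × 100, where A0 is absorbance without compound and Ai with compound. IC50 taken from activity across concentrations.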

[6] = tested on: Radical scavenging activity; test: Antioxidant activity assessed as DPPH radical scavenging activity in ethanol solution at 100 ug/mL; procedure, shortened: as §1
[7] = tested on: Radical scavenging activity; test: Antioxidant activity assessed as DPPH radical scavenging activity in chloroform solution at 5 ug/mL
[8] = tested on: Radical scavenging activity; test: Antioxidant activity assessed as DPPH radical scavenging activity in ethanol solution at 25 ug/mL; procedure, shortened: as §1
[9] = tested on: Radical scavenging activity; test: Antioxidant activity assessed as DPPH radical scavenging activity in ethanol solution at 5 ug/mL; procedure, shortened: as §1
[10] = tested on: Radical scavenging activity; test: Antioxidant activity assessed as DPPH radical scavenging activity in ethanol solution at 10 ug/mL; procedure, shortened: as §1
[11] = Antioxidant activity assessed as ABTS radical scavenging activity at 5 ug/mL
Procedure, shortened: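 ABTS radical cation solution diluted in ethanol to an absorbance of 0.7–0.9 at 734 nm, 30 °C. Equal volume added to ethanolic compound solution (5 µg/mL). Absorbance read after 1 min and converted to percent inhibition.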

[12] = tested on: Radical scavenging activity; test: Antioxidant activity assessed as DPPH radical scavenging activity in chloroform solution
[13] = tested on: Radical scavenging activity; test: Antioxidant activity assessed as DPPH radical scavenging activity in ethanol solution; procedure, shortened: as §1

Row | IC50 [12] [µg/mL] | IC50 [13] [µg/mL] | SMILES | Activity [1] [%] | Activity [2] [%] | Activity [3] [%] | Activity [4] [%] | Activity [5] [%] | Activity [6] [%] | Activity [7] [%] | Activity [8] [%] | Activity [9] [%] | Activity [10] [%] | Activity [11]
1 | 13.46 (≈ 30.5 µM) | 11.45 (≈ 26 µM) | Cc1cc(O)c(C(C)(C)C)cc1/N=C/c1cc(Br)cc(Br)c1O | 90.7 | 76.4 | 86.1 | 45.2 | 88.8 | 90.1 | 24.6 | 72.7 | 26.7 | 48.2 | Active
2 | 15.13 (≈ 56.2 µM) | 9.76 (≈ 36.2 µM) | Cc1cc(/N=C/c2ccc(O)cc2)c(C(C)C)cc1O | 88.1 | 66.2 | 75.9 | 42.8 | 82.9 | 92.2 | 36.1 | 70.4 | 33.7 | 48.6 | Active
3 | 22.03 (≈ 64.1 µM) | 22.96 (≈ 66.9 µM) | COc1cc(/C=N/c2cc(C(C)C)c(O)cc2C)cc(OC)c1OC | 89.9 | 68.2 | 82.9 | 39.8 | 73.3 | 83.1 | 20.7 | 65.4 | 26 | 41.6 | Active
